These results are taken from ChEMBL document CHEMBL1156681, “Synthesis, anti-bacterial, anti-asthmatic and anti-diabetic activities of novel N-substituted-2-(4-phenylethynyl-phenyl)-1H-benzimidazoles and N-substituted 2[4-(4,4-dimethyl-thiochroman-6-yl-ethynyl)-phenyl)-1H-benzimidazoles” (2008).

Assay [1] concerns Salmonella typhimurium. Put plainly: Antibacterial activity against Salmonella Typhimurium at 1 ug/ml after 48 hrs by tube dilution method. The note with it: Salmonella enterica subsp. enterica serovar Typhimurium. The format is functional, organism-based. A digest of the protocol:
(§1)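 Compounds dissolved in DMSO and tested by tube dilution at […]. Tubes were incubated at 37 °C for 48 h. Growth was scored against the DMSO control as poor, medium or confluent (no inhibition). MIC was taken from the dilution series. Cephalexin served as the reference antibacterial and DMSO as the solvent control.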

Assay [2] concerns Salmonella typhimurium. The experiment in a line: Antibacterial activity against Salmonella Typhimurium after 48 hrs by tube dilution method. The format is functional, Salmonella enterica subsp. enterica serovar Typhimurium. As to conditions: Salmonella enterica. An outline of the steps: as §1
For assay [3], the system named is Staphylococcus aureus. Put plainly: Antibacterial activity against Staphylococcus aureus at 500 ug/ml after 48 hrs by tube dilution method. The format is functional, organism-based. An outline of the steps:
as §1

Assay [4] concerns Salmonella typhimurium. Put plainly: Antibacterial activity against Salmonella Typhimurium at 500 ug/ml after 48 hrs by tube dilution method. The format is functional, organism-based. The note with it: Salmonella enterica subsp. enterica serovar Typhimurium. An outline of the steps: as §1
The target in assay [5] is Phosphodiesterase 4 (Homo sapiens) (UniProt P27815+Q08499+Q07343+Q08493). Put plainly: Inhibition of human PDE4 at 1 uM after 20 mins. It is filed as protein assay.
Assay [6] concerns the target T1, Tyrosine-protein phosphatase non-receptor type 1 (Homo sapiens) (UniProt P18031).
T1 sequence (whole entry): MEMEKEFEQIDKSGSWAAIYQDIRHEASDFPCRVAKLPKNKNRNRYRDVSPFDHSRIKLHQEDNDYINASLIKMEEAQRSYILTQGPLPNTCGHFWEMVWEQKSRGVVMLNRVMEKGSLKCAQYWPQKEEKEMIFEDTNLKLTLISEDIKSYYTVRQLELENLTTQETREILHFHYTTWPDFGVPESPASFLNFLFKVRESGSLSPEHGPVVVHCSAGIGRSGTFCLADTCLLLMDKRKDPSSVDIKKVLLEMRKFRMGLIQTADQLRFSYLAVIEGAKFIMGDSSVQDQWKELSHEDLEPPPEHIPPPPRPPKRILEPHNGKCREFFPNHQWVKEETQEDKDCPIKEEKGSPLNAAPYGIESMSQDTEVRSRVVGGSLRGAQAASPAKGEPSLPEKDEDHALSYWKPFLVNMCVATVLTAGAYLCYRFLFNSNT
The experiment in a line: Inhibition of human recombinant PTP1B at 30 uM after 30 mins relative to control. A digest of the protocol: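 In-house human recombinant PTP-1B (~35 ng) was assayed with p-nitrophenyl phosphate in 25 mM Hepes, 3 mM DTT and 1 mM EDTA, pH 7.4, with DMSO at ≤1%. Absorbance at 405 nm was monitored continuously at 30 °C for 30 min, then NaOH was added and 405 nm read again. Activity was expressed as % of control, and % inhibition as 100 minus activity.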

For assay [7], the system named is Staphylococcus aureus. Put plainly: Antibacterial activity against Staphylococcus aureus at 10 ug/ml after 48 hrs by tube dilution method. The format is functional, organism-based. An outline of the steps: as §1
The test system of assay [8] is Salmonella typhimurium. The experiment in a line: Antibacterial activity against Salmonella Typhimurium at 200 ug/ml after 48 hrs by tube dilution method. It is filed as functional, organism-based. The note with it: Salmonella enterica subsp. enterica serovar Typhimurium. A digest of the protocol:
as §1

Assay [9] concerns Salmonella typhimurium. The experiment in a line: Antibacterial activity against Salmonella Typhimurium at 0.1 ug/ml after 48 hrs by tube dilution method. The format is functional, organism-based. The note with it: Salmonella enterica subsp. enterica serovar Typhimurium. An outline of the steps:
as §1

The test system of assay [10] is Staphylococcus aureus. Put plainly: Antibacterial activity against Staphylococcus aureus at 0.1 ug/ml after 48 hrs by tube dilution method. It is filed as functional, organism-based. An outline of the steps: as §1
Assay [11] concerns Salmonella typhimurium. The experiment in a line: Antibacterial activity against Salmonella Typhimurium at 10 ug/ml after 48 hrs by tube dilution method. The format is functional, organism-based. The note with it: Salmonella enterica subsp. enterica serovar Typhimurium. An outline of the steps: as §1
Assay [12] relates to Staphylococcus aureus. The experiment in a line: Antibacterial activity against Staphylococcus aureus after 48 hrs by tube dilution method. The format is functional. A digest of the protocol: as §1
Assay [13] has as its system Staphylococcus aureus. The experiment in a line: Antibacterial activity against Staphylococcus aureus at 1 ug/ml after 48 hrs by tube dilution method. It is filed as functional, organism-based. An outline of the steps:
as §1

In assay [14] the target is Dipeptidyl peptidase 4 (Homo sapiens) (UniProt P27487). Put plainly: Inhibition of human recombinant DPP4 at 0.3 uM after 30 mins relative to control. A digest of the protocol:
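Recombinant human DPP-IV (10 ng) was run in 25 mM Tris pH 7.4, 140 mM NaCl, 10 mM KCl and 1% BSA with Gly-Pro-AMC substrate. Compounds in DMSO were added, and AMC release was followed kinetically at 30 °C for 30 min (ex 380 / em 460 nm). Percent inhibition was calculated against the solvent-only control.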

The test system of assay [15] is Staphylococcus aureus. Put plainly: Antibacterial activity against Staphylococcus aureus at 200 ug/ml after 48 hrs by tube dilution method. It is filed as functional, organism-based. An outline of the steps: as §1

Structures are written as SMILES. Values after ≈ are worked out from the molar mass of the structure shown. Active and inactive are the calls of the source. The rule behind the calls is not given here.

Chain of Dipeptidyl peptidase 4 (Homo sapiens) (P27487 whole entry, looked up): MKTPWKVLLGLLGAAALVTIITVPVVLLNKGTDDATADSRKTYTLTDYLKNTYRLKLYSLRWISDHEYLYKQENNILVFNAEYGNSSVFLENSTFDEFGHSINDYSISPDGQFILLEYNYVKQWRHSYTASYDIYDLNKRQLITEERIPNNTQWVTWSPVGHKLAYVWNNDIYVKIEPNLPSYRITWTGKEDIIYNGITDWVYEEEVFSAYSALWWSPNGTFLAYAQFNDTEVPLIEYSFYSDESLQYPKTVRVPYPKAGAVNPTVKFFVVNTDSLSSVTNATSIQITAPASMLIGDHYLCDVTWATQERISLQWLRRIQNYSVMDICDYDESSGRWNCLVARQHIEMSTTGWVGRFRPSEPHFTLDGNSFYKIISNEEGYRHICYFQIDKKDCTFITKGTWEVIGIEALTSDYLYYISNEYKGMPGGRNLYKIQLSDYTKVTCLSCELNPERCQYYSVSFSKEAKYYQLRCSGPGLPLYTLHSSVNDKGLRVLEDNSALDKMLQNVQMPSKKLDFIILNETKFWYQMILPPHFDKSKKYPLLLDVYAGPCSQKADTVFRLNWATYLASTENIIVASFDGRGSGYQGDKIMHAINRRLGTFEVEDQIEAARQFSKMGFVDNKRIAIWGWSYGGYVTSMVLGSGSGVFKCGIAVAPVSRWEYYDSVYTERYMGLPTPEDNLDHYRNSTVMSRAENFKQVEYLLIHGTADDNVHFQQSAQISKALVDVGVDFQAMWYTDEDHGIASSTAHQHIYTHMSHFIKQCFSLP

`CC1(C)CCSc2ccc(C#Cc3ccc(-c4nc5ccccc5n4S(=O)(=O)C(F)(F)F)cc3)cc21`: the outcome in the assay with Salmonella typhimurium [1], in the assay with Staphylococcus aureus [7], in the assay with Salmonella typhimurium [9], in the assay on Staphylococcus aureus [10], in the assay on Salmonella typhimurium [11] and in the assay on Staphylococcus aureus [13] was inactive. Further, the MIC (in general, the lowest concentration found to suppress growth) came to 200 µg/mL (≈ 380 µM) in the assay with Salmonella typhimurium [2] and 500 µg/mL (≈ 949 µM) with Staphylococcus aureus [12]. Moreover, the result with Staphylococcus aureus [3], with Salmonella typhimurium [4] and in the assay on Salmonella typhimurium [8] was Active. The inhibition (usually the percentage by which the read-out fell short of the control) in [5] turned out to be 22.6%; in assay [6], 0.52%; in assay [14] it was 9%.

Turning to `CCCCn1c(-c2ccc(C#Cc3ccccc3)cc2)nc2ccccc21`, the result in the assay on Salmonella typhimurium [1], with Salmonella typhimurium [9], in the assay with Staphylococcus aureus [10] and with Staphylococcus aureus [13] was inactive. Further, the minimal inhibitory concentration (MIC) against Salmonella typhimurium [2] and in the assay on Staphylococcus aureus [12] was 500 µg/mL (≈ 1430 µM) throughout. The result in the assay on Staphylococcus aureus [3] and in the assay with Salmonella typhimurium [4] was Active. Also, the inhibition came out at 19.4% in assay [5], 0% in assay [6] and 3% in assay [14].

As for `CCCCn1c(-c2ccc(C#Cc3ccc4c(c3)C(C)(C)CCS4)cc2)nc2ccccc21`, the outcome with Salmonella typhimurium [1], with Salmonella typhimurium [9] and with Staphylococcus aureus [10] was inactive. Further, the MIC in the assay with Salmonella typhimurium [2] and with Staphylococcus aureus [12] was 200 µg/mL (≈ 444 µM) each time. In addition, the result in the assay with Staphylococcus aureus [3], with Salmonella typhimurium [4], with Salmonella typhimurium [8] and in the assay on Staphylococcus aureus [15] was Active. Besides, the inhibition in assay [5] was found to be 19.9%; in assay [6], 0.15%; in [14], 5%.

Turning to `COC(=O)n1c(-c2ccc(C#Cc3ccccc3)cc2)nc2ccccc21`, the result in the assay with Salmonella typhimurium [1], in the assay with Salmonella typhimurium [9], with Staphylococcus aureus [10], in the assay on Salmonella typhimurium [11] and with Staphylococcus aureus [13] was inactive. Also, the minimum inhibitory concentration (MIC) against Salmonella typhimurium [2] and in the assay on Staphylococcus aureus [12] was 500 µg/mL (≈ 1420 µM) in each case. Moreover, the outcome in the assay with Staphylococcus aureus [3] and in the assay on Salmonella typhimurium [4] was Active. The results for the inhibition in [5], in assay [6] and in assay [14] were 18.2%, 29% and 0%, respectively.

In the case of `CCOC(=O)n1c(-c2ccc(C#Cc3ccccc3)cc2)nc2ccccc21`, the outcome with Salmonella typhimurium [1], in the assay with Salmonella typhimurium [9], in the assay with Staphylococcus aureus [10] and in the assay on Staphylococcus aureus [13] was inactive. In addition, the minimum inhibitory concentration (MIC) against Salmonella typhimurium [2] and against Staphylococcus aureus [12] was 500 µg/mL (≈ 1360 µM) throughout. The result with Staphylococcus aureus [3] and with Salmonella typhimurium [4] was Active. The inhibition in assay [5] came to 16.5%; in assay [6] it was 27.7%; in assay [14], 0%.

As to `COC(=O)n1c(-c2ccc(C#Cc3ccc4c(c3)C(C)(C)CCS4)cc2)nc2ccccc21`, the result in the assay with Salmonella typhimurium [1], with Salmonella typhimurium [9], in the assay on Staphylococcus aureus [10] and in the assay with Staphylococcus aureus [13] was inactive. For the same compound, the MIC against Salmonella typhimurium [2] and against Staphylococcus aureus [12] was 200 µg/mL (≈ 442 µM) each time. Further, the outcome in the assay with Staphylococcus aureus [3], in the assay with Salmonella typhimurium [4], in the assay on Salmonella typhimurium [8] and with Staphylococcus aureus [15] was Active. The inhibition in [5] was determined as 17.9%; in assay [6], 0.97%; in assay [14] it was 5%.

For the compound `CCCn1c(-c2ccc(C#Cc3ccccc3)cc2)nc2ccccc21`, the outcome in the assay with Salmonella typhimurium [1], with Staphylococcus aureus [7], in the assay on Salmonella typhimurium [9], in the assay with Staphylococcus aureus [10] and in the assay on Staphylococcus aureus [13] was inactive. The MIC in the assay with Salmonella typhimurium [2] and in the assay on Staphylococcus aureus [12] was 500 µg/mL (≈ 1490 µM) throughout. For the same compound, the result in the assay with Staphylococcus aureus [3] and with Salmonella typhimurium [4] was Active. For the same compound, the inhibition in [5] was 8.91%; in assay [6], 0%; in assay [14], 0%.

On to `Cn1c(-c2ccc(C#Cc3ccc4c(c3)C(C)(C)CCS4)cc2)nc2ccccc21`, for which the outcome in the assay with Salmonella typhimurium [1], in the assay with Salmonella typhimurium [9], with Staphylococcus aureus [10] and in the assay on Staphylococcus aureus [13] was inactive. Besides, the MIC against Salmonella typhimurium [2] and with Staphylococcus aureus [12] was 200 µg/mL (≈ 490 µM) throughout. In addition, the result in the assay with Staphylococcus aureus [3], in the assay with Salmonella typhimurium [4], in the assay with Salmonella typhimurium [8] and in the assay with Staphylococcus aureus [15] was Active. For the same compound, the inhibition in assay [5] stood at 18.2%; in [6], 0%; in [14] it was 0%.

Consider `CCCCOC(=O)n1c(-c2ccc(C#Cc3ccc4c(c3)C(C)(C)CCS4)cc2)nc2ccccc21`, for which the result in the assay with Salmonella typhimurium [1], in the assay with Salmonella typhimurium [9], in the assay with Staphylococcus aureus [10] and in the assay on Staphylococcus aureus [13] was inactive. Further, the minimal inhibitory concentration (MIC) in the assay on Salmonella typhimurium [2] and with Staphylococcus aureus [12] was 500 µg/mL (≈ 1010 µM) in each case. Also, the result in the assay with Staphylococcus aureus [3] and with Salmonella typhimurium [4] was Active. Also, the values for the inhibition in assay [5], in [6] and in assay [14] were 21%, 1.94% and 0%, respectively.

On to `CCCn1c(-c2ccc(C#Cc3ccc4c(c3)C(C)(C)CCS4)cc2)nc2ccccc21`, for which the outcome with Salmonella typhimurium [1], in the assay with Staphylococcus aureus [7], in the assay with Salmonella typhimurium [9], in the assay with Staphylococcus aureus [10], in the assay with Salmonella typhimurium [11] and in the assay with Staphylococcus aureus [13] was inactive. Further, the MIC against Salmonella typhimurium [2] and against Staphylococcus aureus [12] was 500 µg/mL (≈ 1150 µM) in each case. For the same compound, the result with Staphylococcus aureus [3] and in the assay on Salmonella typhimurium [4] was Active. Besides, the values for the inhibition in assay [5], in [6] and in assay [14] were 17.3%, 7.38% and 0%, respectively.

Take `CCOC(=O)n1c(-c2ccc(C#Cc3ccc4c(c3)C(C)(C)CCS4)cc2)nc2ccccc21`: the result in the assay with Salmonella typhimurium [1], in the assay with Staphylococcus aureus [7], in the assay on Salmonella typhimurium [9], with Staphylococcus aureus [10], in the assay with Salmonella typhimurium [11] and in the assay with Staphylococcus aureus [13] was inactive. Moreover, the MIC against Salmonella typhimurium [2] and against Staphylococcus aureus [12] was 500 µg/mL (≈ 1070 µM) each time. For the same compound, the outcome in the assay on Staphylococcus aureus [3] and in the assay on Salmonella typhimurium [4] was Active. Also, the inhibition in assay [5] came to 16.9%; in assay [6], 0%; in assay [14], 7%.

Take `Cn1c(-c2ccc(C#Cc3ccccc3)cc2)nc2ccccc21`: the outcome in the assay with Salmonella typhimurium [1], with Staphylococcus aureus [7], in the assay with Salmonella typhimurium [9], with Staphylococcus aureus [10], with Salmonella typhimurium [11] and in the assay on Staphylococcus aureus [13] was inactive. In addition, the minimal inhibitory concentration (MIC) with Salmonella typhimurium [2] is 200 µg/mL (≈ 649 µM); in the assay on Staphylococcus aureus [12], 500 µg/mL (≈ 1620 µM). Further, the result in the assay with Staphylococcus aureus [3], in the assay with Salmonella typhimurium [4] and with Salmonella typhimurium [8] was Active. Besides, the inhibition in assay [5] was determined as 22.3%; in assay [6], 8.42%; in [14] it was 9%.
